Measurements taken from publication PMC10239344 (ChemMedChem, 2023).
pIC50, pKi: −log10 of the molar value. Where two headings read alike, the source gives them in different places.

Tests used:
[1] = target: T1, K. pneumoniae LpxH (KpLpxH) (Klebsiella pneumoniae subsp. pneumoniae, UniProt A6T5R0); test: LpxE-coupled malachite green LpxH activity assay; type: biochemical
T1 sequence (A6T5R0 1-240): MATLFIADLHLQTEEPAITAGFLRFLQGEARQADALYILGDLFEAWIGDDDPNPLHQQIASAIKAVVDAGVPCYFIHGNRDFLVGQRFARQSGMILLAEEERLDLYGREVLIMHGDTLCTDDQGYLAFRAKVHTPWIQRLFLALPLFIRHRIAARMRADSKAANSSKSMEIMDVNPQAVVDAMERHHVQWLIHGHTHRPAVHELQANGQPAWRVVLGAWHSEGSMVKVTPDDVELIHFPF
Summary of the method: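 Enzyme/inhibitor and substrate mixes were preincubated 10 min at 37 °C, then combined (final 100 μM UDP-DAGn, 10 ng/mL enzyme). Aliquots were EDTA-quenched, then A. aeolicus LpxE 5 μg/mL was added for 30 min at 37 °C. Formic acid stop; malachite green A620. Triplicates; activity normalized to DMSO control; IC50 fit converted to competitive KI.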

[2] = target: T1, K. pneumoniae LpxH (KpLpxH); details: cited from earlier work; for Percentage Activity of KpLpxH (vi/v0) / Percentage Inhibition of KpLpxH: 0.1 μM inhibitor, previously reported

| Compound | Percentage Inhibition of KpLpxH ([1]; 0.1 μM inhibitor) | pKi ([1]; read-out: KI for KpLpxH, from IC50, competitive binding mode, KM 68.1 μM) | Percentage Activity of KpLpxH (vi/v0) [2] | Percentage Inhibition of KpLpxH [2] | Percentage Activity of KpLpxH (vi/v0) ([2]; listed as 2 (JH-LPH-33)) | pIC50 ([2]; read-out: IC50 of KpLpxH inhibition, reported value) | pKi ([2]; read-out: KI for KpLpxH, reported value) |
| --- | --- | --- | --- | --- | --- | --- | --- |
| O=C(CCCCCNC(=O)Nc1ccc(S(=O)(=O)N2CCN(c3cc(Cl)cc(C(F)(F)F)c3)CC2)cc1)NO [Compound 13] | 97% | 8.51 |  |  |  |  |  |
| CC(=O)N1CCc2cc(S(=O)(=O)N3CCN(c4cc(Cl)cc(C(F)(F)F)c4)CC3)ccc21 [Compound 2] |  |  | 21% | 79^[16] % | 21^[16] % | 7.59 | 8.00 |
| CC(=O)N1CCc2cc(S(=O)(=O)N3CCN(c4cccc(C(F)(F)F)c4)CC3)ccc21 [Compound 1] |  |  | 78^[16] % | 22^[16] % |  |  |  |
